Screening data (PubChem BioAssay)
Rows were chosen to be rich in hits. Some 5.6% of all compounds tested hit in one or more screens of this group.
MPTP inh: permeability transition pore inhibition; inhibition, % at 10 µM; isolated mouse mitochondria, Ca2+ swelling absorbance, 30 min; 1.4% of 360,000 active;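 active means inhibition of 50% or more, scaled per plate between neutral and stimulator controls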
CHOP inh: inhibitors of CHOP induction in ER stress response. CHO-K1 CHOP-promoter luciferase, tunicamycin-induced, 15-18 h. inhibition, % at 10 µM. 3.8% of 220,000 active. AID 2732;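 active means compounds that reduced the stress-induced luciferase reporter signal by more than about 70% of percent inhibition, limit read from the data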
aDG glyco up: alpha-DG glycosylation activation. Pro5-aDG cells, alpha-DG glycosylation AlphaScreen (IIH6); 0% Pro5, 100% B10-LARGE cell signal. activation, % at 10 µM. 0.22% of 360,000 active;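 active means activation of at least 8% versus controls, or a plate z-score of at least 8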;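 further: Pro5 are CHO cells carrying HIG-tagged alpha-DG that lacks glycosylation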
NR3A LBD binder: modulates the human NR3A ligand-binding domain; AID 1259313; NR3A LBD differential scanning fluorimetry, Tm shift; 0% = protein alone, 100% = glycine-bound protein; Tm shift relative to glycine control, % at 25 µM; 2.5% of 340,000 active;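 active means melting temperature shift of at least 10% of the positive control shift, at one fixed dose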
XBP1 UPR activ: activators of adaptive arm of unfolded protein response (XBP1); 0.33% of 330,000 active; CHO-XBP1 luciferase reporter, IRE1-XBP1 UPR activation, luminescence; percent of tunicamycin response, DMSO as zero; activation, % at 20 µM; AID 463104;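 active means versus positive control, 20 µM dose yields 30% or more activation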
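Assay system: IRE1-XBP1 luciferase reporter CHO line. Input: 1000 cells/well. Buffer or medium: F12 with 10% serum. Doses: 20 µM, 1% DMSO. Times: overnight seeding at 37 °C, 6 h compound treatment at 37 °C. Technique: Steady-Glo luciferase glow luminescence, 10 min after reagent addition.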
CHOP UPR activ: apoptotic UPR (CHOP) activation | activation, % at 10 µM | 0.34% of 330,000 active | CHO-CHOP luciferase reporter, luminescence; percent of tunicamycin response over DMSO baseline;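 active means at 10 µM dose, activation of 40% or more, normalized to positive control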
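measured by = luciferase luminescence | assay system = CHO-CHOP cells, stable luciferase reporter of PERK-eIF2a-CHOP signalling | amount = 500 reporter cells seeded per well | timing = 6 h compound exposure at 37 °C after overnight seeding | controls = positive tunicamycin 10 µg/mL, negative DMSO alone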
A number is an active result; n = inactive; x = not tested or not shown.

SMILES	MPTP inh	CHOP inh	aDG glyco up	NR3A LBD binder	XBP1 UPR activ	CHOP UPR activ
CC1(c2nnc(-c3cccc(Cl)c3)o2)CC(c2ccccc2F)=NO1 (stereo not given)	n	x	n	13	n	n
Cn1c(-c2cccc([N+](=O)[O-])c2)cnc1NCc1cccc(F)c1	n	x	n	n	n	n
Cc1ccc(NC(=S)NNC(=S)Nc2ccc(C)cc2)cc1	n	x	n	30.1	x	x
C=Cc1ccc(Cn2c(C)c(C(=O)NCCC#N)sc2=O)cc1	n	x	n	x	x	x
O=C(Nc1ccc(-c2csc(-c3ccccc3)n2)cc1)c1ccccc1	n	n	n	13	n	n
Cc1ccc(N=Nc2ccc(O)c3ncccc23)cc1C	n	92.2	n	n	n	n
CCN1CCN(C(=O)C(N)Cc2ccccc2)CC1 (stereo not given)	n	n	n	n	n	n
CCc1nc(SCC(=O)c2ccccc2)c2c(=O)n(C)c(=O)n(C)c2n1	n	n	n	n	n	n
Cc1cc(Cl)ccc1OCC(=O)NNC(=O)C1CCN(c2ncnc3sc(C)c(C)c23)CC1	n	x	n	n	n	n
CC(=O)O/N=C(\N)c1cnn2c(C(F)(F)F)cc(C(F)(F)F)nc12	n	n	n	n	n	n
CC(=O)Nc1ccc(NC(=O)CSc2ccc(-c3ccc(-n4ccnc4)cc3)nn2)cc1	n	x	n	17	n	n
CCOc1ccc(NC(=O)CSc2nnc(COc3c(C)cccc3C)o2)cc1	n	87	n	n	n	n
O=C(NC(=S)Nn1cnc2c(cnn2-c2ccccc2)c1=O)c1ccc(Oc2ccccc2)cc1	n	73	n	n	n	n
O=C(N/N=C/c1cccc([N+](=O)[O-])c1)c1cc(-c2ccc3c(c2)OCO3)n[nH]1	n	n	n	29	n	n
O=C(CN1C(=O)NC2(CCc3ccccc3C2)C1=O)Nc1ccc(F)cc1 (stereo not given)	n	n	n	n	n	n
Cc1ccc(NC(=O)c2nc[nH]c2C(=O)NCCCCCCNC(=O)c2[nH]cnc2C(=O)Nc2ccc(C)cc2)cc1	n	x	n	19.7	n	n
COc1ccc(N2CCN(C(=O)COC(=O)c3ccco3)CC2)cc1	n	x	n	n	n	n
COc1cc(/C=C(\C#N)C(=O)NCC2CCCO2)ccc1OC(C)C (stereo not given)	n	n	n	11	n	n
CCOc1ccccc1-c1nc(-c2ccc(NC(=O)c3ccc(Br)o3)cc2)no1	x	n	x	16.0	n	n
COc1ccc(C(CCN(Cc2ccc(OC)c(OC)c2)C(C)=O)C(C)C)cc1 (stereo not given)	n	x	n	n	n	n
Cc1cc(-c2ccccc2)nc(N/N=C/c2ccc([N+](=O)[O-])cc2)n1	n	n	n	24	n	n
Cc1cc(CSc2nc(C)cc(=O)[nH]2)c2ncccc2c1	n	87	n	n	n	n
O=C(Nc1cc(C(F)(F)F)ccc1N1CCOCC1)c1n[nH]c(=O)c2ccccc12	n	78	n	n	n	n
COc1cc(C=NNc2ccc(S(=O)(=O)Nc3ccccc3C(=O)O)cc2[N+](=O)[O-])ccc1O	n	x	n	19	n	n
Cc1ccccc1NC(=O)NC1CCCCCCC1	n	x	n	n	n	n
SMILES	MPTP inh	CHOP inh	aDG glyco up	NR3A LBD binder	XBP1 UPR activ	CHOP UPR activ
CCOC(=O)c1c(NC(=O)CN2CCCCC2)sc2c1CCCC2O (stereo not given)	n	86.0	n	n	n	n
OCCCC1CCCN(Cc2cn[nH]c2-c2ccc(F)cc2F)C1 (stereo not given)	n	n	n	n	n	n
C[C@@H]1CN([C@H](C)CO)C(=O)CCCn2nncc2CO[C@H]1CN(C)Cc1ccc(Cl)c(Cl)c1	n	x	n	x	x	x
COc1ccc(NC(=O)Cn2nnc(C(=O)NCc3ccccc3OC)c2N)cc1Cl	n	72	n	n	n	n
COc1ccc(Cn2c(=S)[nH]c3cc(OC)c(OC)cc3c2=O)cc1	n	83	n	n	n	n
CCCCN1CCC(COC(=O)c2cc(Cl)c(N)c3c2OCCO3)CC1	n	n	n	n	n	n
O=C(COC(=O)/C=C/c1cccc(Br)c1)NC1CCCC1	n	x	n	n	n	n
O=C(Nc1ccc2c(c1)CCC2)Nc1ccccc1Cl	n	x	n	10	n	n
